Reference: ChEMBL document CHEMBL3414565, “Discovery of novel AHLs as potent antiproliferative agents” (Eur J Med Chem, 2015)

Legend:
MCF7 [1] = experiment: Cell cycle arrest in human MCF7 cells assessed as accumulation at G2/M phase at 2 to 8 uM by propidium iodide staining-based flow cytometry; assay type: functional; settings: TDE = time-dependent effect
MCF7 [2] = experiment: Cell cycle arrest in human MCF7 cells assessed as accumulation at S phase at 2 uM after 24 hrs by propidium iodide staining-based flow cytometry (reference value: 40.08%); assay type: functional
MCF7 [3] = experiment: Induction of apoptosis in human MCF7 cells assessed as viable cells at 2 uM after 24 hrs by annexin V-FITC/propidium iodide staining-based flow cytometry (reference value: 87.1%); assay type: functional; settings: MCF7, 24 h, read-out: Activity
Outline: (§1)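 MCF-7 cells were plated at 5.0 × 10^6 cells/mL and held 12 or 24 h at 37 °C. Exponentially growing cells then received complete medium (blank) or compound at 0, 2, 4 or 8 for 12 or 24 h. Harvested cells were stained with Annexin V-FITC/PI and analysed by flow cytometry. Quadrants were scored as live, early apoptotic (annexin+/PI−), late apoptotic (double positive) and damaged (PI+ only).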

MCF7 [4] = experiment: Induction of apoptosis in human MCF7 cells assessed as early apoptotic cells at 2 uM after 24 hrs by annexin V-FITC/propidium iodide staining-based flow cytometry (reference value: 4.5%); assay type: functional; outline: as §1
MCF7 [5] = experiment: Induction of apoptosis in human MCF7 cells after 12 to 24 hrs by annexin V-FITC/propidium iodide staining-based flow cytometry; assay type: functional, cell-based; outline: as §1
MCF7 [6] = experiment: Induction of apoptosis in human MCF7 cells assessed as late apoptotic cells at 2 uM after 12 hrs by annexin V-FITC/propidium iodide staining-based flow cytometry (reference value: 2.7%); assay type: functional; outline: as §1
MCF7 [7] = experiment: Cell cycle arrest in human MCF7 cells assessed as accumulation at S phase at 8 uM after 12 hrs by propidium iodide staining-based flow cytometry (reference value: 26.65%); assay type: functional
MCF7 [8] = experiment: Induction of apoptosis in human MCF7 cells assessed as necrotic cells at 4 uM after 12 hrs by annexin V-FITC/propidium iodide staining-based flow cytometry (reference value: 4.7%); assay type: functional; outline: as §1
MCF7 [9] = experiment: Induction of apoptosis in human MCF7 cells assessed as early apoptotic cells at 4 uM after 12 hrs by annexin V-FITC/propidium iodide staining-based flow cytometry (reference value: 7.2%); assay type: functional; outline: as §1
SMMC-7721 = experiment: Cytotoxicity against human SMMC7721 cells after 72 hrs by MTT assay; assay type: functional, cell-based; settings: SMMC-7721, 72 h
Outline: (§2)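 Cells were grown in RPMI1640 and seeded at 5 × 10^3 cells/well, then left 24 h at 37 °C. Medium was replaced with fresh medium holding a range of compound concentrations, from 10 mM DMSO stocks with final DMSO at most 0.1%. Exposure lasted 72 h. MTT (5 mg/mL) was added for 4 h at 37 °C, formazan was dissolved in DMSO and A570 was read. IC50 came from dose-response curves as mean ± SD of three independent experiments.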

MCF7 [10] = experiment: Cell cycle arrest in human MCF7 cells assessed as accumulation at S phase at 4 uM after 24 hrs by propidium iodide staining-based flow cytometry (reference value: 40.08%); assay type: functional
[11] = Cytotoxicity against human EC9706 cells after 72 hrs by MTT assay; assay type: functional, cell-based; settings: EC9706, 72 h; outline: as §2
MCF7 [12] = experiment: Induction of apoptosis in human MCF7 cells assessed as necrotic cells at 4 uM after 24 hrs by annexin V-FITC/propidium iodide staining-based flow cytometry (reference value: 6.2%); assay type: functional; outline: as §1
MCF7 [13] = experiment: Cell cycle arrest in human MCF7 cells assessed as accumulation at G2/M phase at 2 uM after 12 hrs by propidium iodide staining-based flow cytometry (reference value: 16.53%); assay type: functional
MGC-803 = experiment: Cytotoxicity against human MGC803 cells after 72 hrs by MTT assay; assay type: functional, cell-based; settings: MGC-803, 72 h; outline: as §2
MCF7 [14] = experiment: Cell cycle arrest in human MCF7 cells assessed as accumulation at G2/M phase at 2 uM after 24 hrs by propidium iodide staining-based flow cytometry (reference value: 16.27%); assay type: functional
MCF7 [15] = experiment: Cell cycle arrest in human MCF7 cells assessed as accumulation at G2/M phase after 12 to 24 hrs by propidium iodide staining-based flow cytometry; assay type: functional
MCF7 [16] = experiment: Induction of apoptosis in human MCF7 cells assessed as late apoptotic cells at 8 uM after 24 hrs by annexin V-FITC/propidium iodide staining-based flow cytometry (reference value: 2.1%); assay type: functional; outline: as §1
MCF7 [17] = experiment: Induction of apoptosis in human MCF7 cells assessed as late apoptotic cells at 8 uM after 12 hrs by annexin V-FITC/propidium iodide staining-based flow cytometry (reference value: 2.7%); assay type: functional; outline: as §1
MCF7 [18] = experiment: Cytotoxicity against human MCF7 cells after 72 hrs by MTT assay; assay type: functional, cell-based; settings: MCF7, 72 h; outline: as §2

With `O=C(CSC(=S)N[C@H]1CCOC1=O)Nc1ccc(C(=O)/C=C/c2ccccc2Cl)cc1` the Activity (MCF7 [1]) was “tde”, the Activity (MCF7 [2]) was 32.7% and the viability at 2 µM (MCF7 [3]) was 75.8%. The Activity (MCF7 [4]) was 16.4%, the Activity (MCF7 [5]) was “Dose-dependent effect” and the Activity (MCF7 [6]) was 1.7%. For the same molecule, the Activity (MCF7 [7]) was 25.84%, the Activity (MCF7 [8]) was 5.6% and the Activity (MCF7 [9]) was 14.7%. For the same molecule, the IC50 (SMMC-7721) was 20.4 µM, the Activity (MCF7 [10]) was 20.43% and the IC50 [11] was 34.1 µM. The Activity (MCF7 [12]) was 4.1%, the Activity (MCF7 [13]) was 18.26% and the IC50 (MGC-803) was 12.3 µM. For the same molecule, the Activity (MCF7 [14]) was 26.69%, the Activity (MCF7 [15]) was “Dose-dependent effect” and the Activity (MCF7 [16]) was 6.1%. It also gave an Activity (MCF7 [17]) of 1.6% and an IC50 (MCF7 [18]) of 5.57 µM.
